Data: publication PMC6543826 (Bioorganic chemistry, 2018)
Like-named read-outs stand apart in the source and are kept apart here.

Key:
EKVX = assay: NCI-60 SRB screen, Non-small cell lung cancer; format: cell-based, human; settings: for Growth percent (G%): 10^−5 M, 48 h
A498 = assay: NCI-60 SRB screen, Renal cancer; format: cell-based, human; settings: for Growth percent (G%): A498, 10^−5 M, 48 h
TK-10 = assay: NCI-60 SRB screen, Renal cancer; format: cell-based
Method in brief: (§1)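 Five-dose NCI-60 protocol (DTP, NCI). Absorbance was read at time zero (Tz), for untreated control (C) and at five compound levels (Ti), with SRB protein-stain end point read spectrophotometrically. GI50 from [(Ti−Tz)/(C−Tz)]×100 = 50; TGI from Ti = Tz; LC50 from [(Ti−Tz)/Tz]×100 = −50. A parameter not reached is given as greater than the highest concentration tested.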

HS 578 T = assay: NCI-60 SRB screen, Breast cancer; format: cell-based
Method in brief: as §1

UACC-257 = assay: NCI-60 SRB screen, Melanoma; format: cell-based
Method in brief: as §1

786–0 = assay: NCI-60 SRB screen, Renal cancer; format: cell-based
Method in brief: as §1

MDA-MB-231/ATCC = assay: NCI-60 SRB screen, Breast cancer; format: cell-based
Method in brief: as §1

COLO 205 = assay: NCI-60 SRB screen, Colon cancer; format: cell-based
Method in brief: as §1

[1] = test system: NCI-60 panel of tumor cell lines; assay: cells; settings: Homo sapiens
NCI/ADR-RES = assay: NCI-60 SRB screen, Ovarian cancer; format: cell-based
Method in brief: as §1

ERK2 = ERK2 (Rattus norvegicus, UniProt P63086); assay: steady-state kinetic experiments, ERK2 with varied Mg-ATP; format: biochemical; settings: versus ATP, double reciprocal plot
Method in brief: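 Activated rat ERK2 was run in the radiometric kinase buffer with 50 μM His-Ets-1. Mg-ATP was varied (10–2000 μM) at several fixed test compound concentrations (0–54 μM). Initial rates were taken from product-versus-time plots. Mechanism was assessed from a double-reciprocal plot of 1/V0 versus 1/[Mg-ATP].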

ERK2, sequence (P63086 whole entry): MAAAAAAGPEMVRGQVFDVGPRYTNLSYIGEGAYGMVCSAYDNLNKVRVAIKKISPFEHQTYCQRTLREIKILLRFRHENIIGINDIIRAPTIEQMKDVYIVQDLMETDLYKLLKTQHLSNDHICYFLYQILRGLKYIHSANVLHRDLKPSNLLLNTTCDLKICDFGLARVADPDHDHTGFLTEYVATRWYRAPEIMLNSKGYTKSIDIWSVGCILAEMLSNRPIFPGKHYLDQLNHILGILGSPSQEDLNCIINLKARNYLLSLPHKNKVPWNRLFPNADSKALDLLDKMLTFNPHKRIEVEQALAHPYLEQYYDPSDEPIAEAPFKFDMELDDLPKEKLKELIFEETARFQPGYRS

O=C1c2ccccc2C(=O)c2c1oc1c2c(=O)[nH]c2ccccc21 [3a, Naphtho[2′,3′:4,5]furo[3,2-c]quinoline-6,7,12(5H)-trione] was tested, and the “Growth percent (G%)” value (EKVX) was 27.35% and the “Growth percent (G%)” value (A498) was 103.58%.

For O=C1c2ccccc2C(=O)c2c1oc1c2c(=O)[nH]c2ccc(Cl)cc21 [3b, 2-Chloronaphtho[2′,3′:4,5]furo[3,2-c]quinoline-6,7,12(5H)-trione], the GI50 (TK-10; Homo sapiens, TK-10) was 380 nM, the CC50 (TK-10; Homo sapiens, TK-10, read-out: LC50) was 6030 nM and the TGI (TK-10; TK-10, five-dose) was 1100 nM. It also gave a TGI (HS 578 T; HS 578 T, five-dose) of 1380 nM, a GI50 (HS 578 T; Homo sapiens, Hs-578T) of 260 nM and a CC50 (HS 578 T; Homo sapiens, Hs-578T, read-out: LC50) of over 100000 nM. The GI50 (UACC-257; Homo sapiens, UACC-257) was 1320 nM, the CC50 (UACC-257; Homo sapiens, UACC-257, read-out: LC50) was 8510 nM and the TGI (UACC-257; UACC-257, five-dose) was 3390 nM. It also gave a TGI (786–0; 786–0, five-dose) of 540 nM, a GI50 (786–0; Homo sapiens, 786-0) of 220 nM and a CC50 (786–0; Homo sapiens, 786-0, read-out: LC50) of 2450 nM. For the same molecule, the GI50 (MDA-MB-231/ATCC; Homo sapiens, MDA-MB-231) was 170 nM, the CC50 (MDA-MB-231/ATCC; Homo sapiens, MDA-MB-231, read-out: LC50) was 2820 nM and the TGI (MDA-MB-231/ATCC; MDA-MB-231/ATCC, five-dose) was 510 nM. For the same molecule, the TGI (COLO 205; COLO 205, five-dose) was 27540 nM, the GI50 (COLO 205; Homo sapiens, COLO 205) was 10500 nM and the CC50 (COLO 205; Homo sapiens, COLO 205, read-out: LC50) was 72400 nM. The GI50 ([1]; read-out: GI50, average across all cell lines tested) was 240 nM, the GI50 ([1]; read-out: GI50 values, range over all cell lines) was 140 to 10500 nM and the CC50 ([1]; read-out: LC50, average) was 7580 nM. For the same molecule, the “Growth percent (G%)” value (EKVX) was 15.17%, the GI50 (EKVX; Homo sapiens) was 250 nM and the CC50 (EKVX; Homo sapiens, read-out: LC50) was 26300 nM. The TGI (EKVX; five-dose) was 2450 nM, the GI50 (NCI/ADR-RES; Homo sapiens) was 350 nM and the CC50 (NCI/ADR-RES; Homo sapiens, read-out: LC50) was 34700 nM. For the same molecule, the TGI (NCI/ADR-RES; five-dose) was 1780 nM, the “Growth percent (G%)” value (A498) was 80.44% and the TGI (A498; A498, five-dose) was 950 nM. It also gave a GI50 (A498; Homo sapiens, A498) of 210 nM and a CC50 (A498; Homo sapiens, A498, read-out: LC50) of 3550 nM.

For O=C1C(Cl)=C(c2c(O)c3c(=O)n(-c4ccccc4)c4ccccc4c3oc2=O)C(=O)c2ccccc21 [compound 6, 3-(3-Chloro-1,4-dioxo-1,4-dihydronaphthalen-2-yl)-4-hydroxy-6-phenyl-2H-pyrano[3,2-c]quinoline-2,5(6H)-dione], the “mechanism of ERK2 inhibition” value (ERK2) was “competitive inhibition”.
